Reference: the RNAGym collection of RNA variant scans (doi:10.1126/science.aae0568)
Fewer inactive variants are shown than the library holds.

B1: tRNA (parent)
chain: GUUCCGUUGGCGUAAUGGUAACGCGUCUCCCUCCUAAGGAGAAGACUGCGGGUUCGAGUCCCGUACGGAACG

Variants of: B1
Assay: yeast fitness relative to wild type (ratio to wild type); higher = fitter; tRNA-Arg(CCU), competitive growth, 37 C, YPD
In short: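 A pool of Saccharomyces cerevisiae strains, each with a tRNA-Arg(CCU) gene variant at the native genomic locus, was competed in YPD at 37°C for 24 hours across six parallel replicates. The variants had been chemically synthesised at a 3% per-site mutation rate over 69 sites, and gene amplicons before and after competition were read by 100-nucleotide paired-end sequencing. Darwinian fitness relative to wild type rested on changes in genotype frequencies. Genotypes required ≥ 100 starting reads, and estimates < 0.5 were set to 0.5.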

| Variant | yeast fitness |
| --- | --- |
| GUUCCGUUGGUGUAAUGAUAACGCGUCUCCCUCCUUAGGAGAAGACUCUGGGUUCGAGUCCCGUACGGAACG [C11U G18A A36U G48C C49U] | 0.558 |
| GUUCCGUUGGUGUAAUGGGAACGCGUCUCCCUCUUAAGGAGAAGACUGCGGGUUCAAGUCCCGUACGGAACG [C11U U19G C34U G56A] | ≤ 0.5 |
| GUUCCGUUGGUGUAAUCGUAUCGCGUCUCCCUCCUAAGGAGAAGACUGCGGGUUCAAGUCCCGUACGGAACG [C11U G17C A21U G56A] | ≤ 0.5 |
| GUUCCGUUGGUGUAAAGGUAACGCGUCUCCCUCCUAAGGAGAAGACUGCGGGUCCGAGUCCCGUACGGAACG [C11U U16A U54C] | ≤ 0.5 |
| GUUCCGUUGGUGUAAUGGUAACGCGUCUCCCUCCUAAGGAGAAGACUGCGGAUUCGAGUCCCGUUCGGAACG [C11U G52A A65U] | 0.567 |
| GUUCCGUUGGUGAAAUGGUAACGCGUCUCUCUCCUAACGAGAAGACUGAGGGUUCGAGUCCCGUACGGAACG [C11U U13A C30U G38C C49A] | ≤ 0.5 |
| GUUCCGUUGGUGUAAUGGUAACGCGUCUCCCUCCUAAGGAGAAAACUGCAGGUUCGAGUCCCGUAGGGAACG [C11U G44A G50A C66G] | 0.511 |
| GUUCCGUUGGUGUAAUCGUAACGCGUCUCCCACCUAAGGAGAAGAAUGCGGGUUCGAGUCCCGUACGGAACG [C11U G17C U32A C46A] | ≤ 0.5 |
| GUUCCGUUGGUGUAAUCGUAACGCGUCUCCCUCCUAAGGAGAAGACUGCGGGUUCGAGUCCUGUACGGUACG [C11U G17C C62U A69U] | 0.567 |
| GUUCCGUUGGUGUAAUGGCAACACAUCUCCCUCCUAAGGAGAAGACUGCGGGUUUGAGUCCCGUACGGAACG [C11U U19C G23A G25A C55U] | 0.537 |
| GUUCCGUUGGUGUAAUGGUAACGCGUCUCCCUCCUAAGGAGAAAACUGUGGGUUCGAGUCCCGUACGGAACG [C11U G44A C49U] | 0.81 |
| GUUCCGUUGGUGUAAUGGUAACGCGGCUCCCUCCCAAGGAGAAGACUGCGGGUUCGAGUCCCAUACGGAGCG [C11U U26G U35C G63A A70G] | ≤ 0.5 |
| GUUCCGUUGGUGUAAUGCUAACGCGUCUCCUUCCUAAGGAGAAGACUGCGGGUUCGAGUCCUGUACGGAACG [C11U G18C C31U C62U] | ≤ 0.5 |
| GUUCCGUUGGUGUAAUGGUAACGCGUCUCCCUCCUAAGGAGAAGACUGCGGGUUCGAGUCCCGUACGUAACG [C11U G68U] | 0.898 |
| GUUCCGUUGGUGUAAUGGUAACGCGUCUCCCUCCUAAGGAGAAGACUGCGGGUUCGAGUCCCGUACGCAACG [C11U G68C] | 0.814 |
| GUUCCGUUGGUGUAAUGGUAACGCGUCUCCCUCCUAAGGAGAAGACUGCGGAUUCGAGUACCGUACGGAACG [C11U G52A C60A] | 0.593 |
| GUUCCGUUGGUGUAAUAGUAACGCGUCUCCCUCCUAAGGCGAAGACUGCGGGUUCGAGUCCCGUACGGAACG [C11U G17A A40C] | ≤ 0.5 |
| GUUCCGUUGGUGUAAUGGUAACGCGUCUCCCUCCUAAGGAGAAGACUGCGGGUUUGAGUCCCGUACGGAACG [C11U C55U] | 0.8 |
| GUUCCGUUGGUGUAAUGGUAACGCGUCUCCCUCCUAAGGAGAAGACUGCGGGUUAGAGUCCCGUACGGAACG [C11U C55A] | 0.678 |

| Variant | yeast fitness |
| --- | --- |
| GUUCCGUUGGUGUAAUGGUAACGCGUCUCCCUCCUAAGUAGAAGACUGCGGGUUCGAGUCCCGUACGGAACG [C11U G39U] | 0.835 |
| GUUCCGUUGGUGUAAUGGUAACGCGUCUCCCUCCUAAGAAGAAGACUGCGGGUUCGAGUCCCGUACGGAACG [C11U G39A] | 0.947 |
| GUUCCGUUGGUGUAAUGGUAACGCGUCUCCCUCCUAAGGAGAAGACUGGGGGUUCGAGUCCUGUACGGAACG [C11U C49G C62U] | ≤ 0.5 |
| GUUCCGUUGGUGCAAUGGUAACGAGUCUCCCUCCUAAGGAGACGACUGCCGGUUCGAGUGCCGUACGGAUCG [C11U U13C C24A A43C G50C C60G A70U] | 0.567 |
| GUUCCGUUGGUGUAAUGGAAACGCGUCUCCCUUCUAAGGACAAGCCUGCGGGUUCGAGUCCCGUACGGAACG [C11U U19A C33U G41C A45C] | ≤ 0.5 |
| GUUCCGUUGGUGUAAUGGUAACGCGUCUCCCUCCUAAGGAGAAGAGUGCGAGUUUGAGUCCCUUACGGAACG [C11U C46G G51A C55U G63U] | ≤ 0.5 |
| GUUCCGUUGGUGUAAUGGUAACGCGUCUCCCUCCUAAGGAAAAGACUGCGGGUUCGAGUGCCGUGCGGAACG [C11U G41A C60G A65G] | 0.624 |
| GUUCCGUUGGUGUAAUGGCAACGCGUCUCCAUCCUAAGGAGAAGACUGCUGGUUCGAGUCCGGUACGGAACG [C11U U19C C31A G50U C62G] | ≤ 0.5 |
| GUUCCGUUGGUGUAAUGGUAACCCGUCUCCCUCCUAAGGAAAAGACUGCGGGUUCGAGUCCAGUACGGAACG [C11U G23C G41A C62A] | ≤ 0.5 |
| GUUCCGUUGGUGUAAUGGUAACGCGUCUCCCUCCUAAGGAGAAGACUGCGGGUUCGAGUCCCAUACGGAACG [C11U G63A] | 0.903 |
| GUUCCGUUGGUCUAAUGGUAACGCGUCUCCCUCCUAAGGAGAAGACUGCGGGUUCGAGUCCCGUACGGAACG [C11U G12C] | 0.75 |
| GUUCCGUUGGUGGAAUGGAAAGGCAUCUCCCUCCUAAGGAGAAGACUGCGGGUUCGAGUCCCGUCCGGAACG [C11U U13G U19A C22G G25A A65C] | ≤ 0.5 |
| GUUCCGUUGGUGUAAUGGUAACGCGUCUCCCUCAUAAGGAGAAGACUGCGGGUUCGAGUCCCGUACGGAACG [C11U C34A] | 0.758 |
| GUUCCGUUGGUGUAAUGCUAACGCGUCUCCCUCCUAAGGCGAAGACUGCGGGUUCGAGUCCCAUACGGAACG [C11U G18C A40C G63A] | ≤ 0.5 |
| GUUCCGUUGGUGUAAUGGUAACGCGUCUCCCUCCUAAGGAGAAGACUGCGGGUUAGAGUCCCGUAAGGAACG [C11U C55A C66A] | ≤ 0.5 |
| GUUCCGUUGGUGUAAUGGGAACGCGUCUCCCUCCUAAGGAGAAGACUGCGGGUUCGAGUCCCGUACGGAACG [C11U U19G] | 0.962 |
| GUUCCGUUGGUGUAAUGGGAACGCGUCUCCCUCCUAAGGAGAAGACUGCGGGUUCGAGUCCCGUAAGGAACG [C11U U19G C66A] | 0.54 |
| GUUCCGUUGGUGAAAUGGUAACGCGUCUCCCUCCUAAGGAAAAGUCUGCGGGUUCGAUUACCGUACGGAACG [C11U U13A G41A A45U G58U C60A] | ≤ 0.5 |
